# Results: ChEMBL document CHEMBL2331231, “Arylsulfonamide inhibitors of aggrecanases as potential therapeutic agents for osteoarthritis: synthesis and biological evaluation” (Eur J Med Chem, 2013)
# Calls of active or inactive are those of the source. No cut-off for these calls is given here.
# Key:
# [1] = biological target: Matrix metalloproteinase-14 (Homo sapiens, UniProt P50281); test: Inhibition of human recombinant MMP14 catalytic domain using Mca-Lys-Pro- Leu-Gly-Leu-Dap(Dnp)-Ala-Arg-NH2 as substrate incubated for 2 hrs prior to substrate addition measured every 15 secs for 15 mins by fluorometric analysis
# Method in brief: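 Proenzymes were APMA-activated: MMP-1 with 2 mM for 2 h, MMP-2 with 2 mM for 1 h, both at 37 °C. Final enzyme levels were 2.0 nM MMP-1, 0.5 nM MMP-2 and 1.0 nM MMP-14cd. Each was preincubated with inhibitor at seven concentrations for 2 h at 25 °C in Tris pH 7.5 buffer with 1% DMSO. Mca-KPLGL-Dap(Dnp)-AR-NH2 (2 μM final) was added and read at ex 325/em 395 nm, in duplicate; IC50 was fitted from initial velocities.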
# [2] = biological target: T1, A disintegrin and metalloproteinase with thrombospondin motifs 4 (Homo sapiens, UniProt O75173); test: Inhibition of human recombinant ADAMTS4 expressed in HEk293 cells using FAM-AEwLQGRPISIAK-TAMRA as substrate measured for 15 mins by fluorometric analysis
# T1 sequence (O75173 whole entry): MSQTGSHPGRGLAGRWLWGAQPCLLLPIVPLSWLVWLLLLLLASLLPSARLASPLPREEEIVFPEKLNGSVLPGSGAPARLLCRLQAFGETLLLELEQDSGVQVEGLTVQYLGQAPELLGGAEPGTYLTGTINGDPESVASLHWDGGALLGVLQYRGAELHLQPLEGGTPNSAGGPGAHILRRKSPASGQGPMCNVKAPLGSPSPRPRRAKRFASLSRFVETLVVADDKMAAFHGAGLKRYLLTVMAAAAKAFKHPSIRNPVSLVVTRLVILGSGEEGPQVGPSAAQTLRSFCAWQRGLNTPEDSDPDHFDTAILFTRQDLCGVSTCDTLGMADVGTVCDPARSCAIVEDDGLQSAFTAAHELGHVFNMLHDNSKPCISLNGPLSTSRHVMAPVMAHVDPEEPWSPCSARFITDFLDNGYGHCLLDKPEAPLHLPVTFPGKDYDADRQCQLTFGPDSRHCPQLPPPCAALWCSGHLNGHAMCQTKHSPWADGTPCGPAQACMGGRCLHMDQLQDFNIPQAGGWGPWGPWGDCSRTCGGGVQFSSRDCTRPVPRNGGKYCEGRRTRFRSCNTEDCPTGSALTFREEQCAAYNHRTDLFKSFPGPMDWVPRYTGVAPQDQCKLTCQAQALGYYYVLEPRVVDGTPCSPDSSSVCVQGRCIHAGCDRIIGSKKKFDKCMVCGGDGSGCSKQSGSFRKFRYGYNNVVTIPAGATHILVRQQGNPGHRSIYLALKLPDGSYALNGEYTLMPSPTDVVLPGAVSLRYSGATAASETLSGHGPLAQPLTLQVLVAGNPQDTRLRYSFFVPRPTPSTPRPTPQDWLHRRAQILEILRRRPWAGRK
# [3] = Cytotoxicity against pig primary chondrocytes at 1 to 10 uM after 24 hrs by MTT assay; parameters: species or system Sus scrofa
# Method in brief: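 Primary porcine chondrocytes were isolated from diced cartilage with 1.5 mg/mL collagenase 2 in DMEM/10% FCS at 37 °C for 24 h. Cells were seeded at 2.5×10^4 per well and exposed to 1 or 10 μM inhibitor for 24 h. MTT (0.5 mg/mL final) was added for 1 h at 37 °C. Formazan was solubilized in 5% SDS/5 mM HCl overnight and read at 590 nm; n = 3.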
# [4] = species: Sus scrofa; test: Inhibition of ADAMTS5 in pig articular cartilage assessed as inhibition of IL1alpha-induced aggrecan cleavage at 10 uM after 24 hrs by Western blot analysis
# Method in brief: (§1)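 Pieces of porcine metacarpophalangeal articular cartilage from 3–9-month-old pigs were cultured in serum-free DMEM ± IL-1α (10 ng/mL) with inhibitor at 1 or 10 μM or GM6001 at 100 μM for 24 h, three pieces per treatment. Conditioned media were deglycosylated with chondroitinase ABC and keratanase, acetone-precipitated, run on 6% SDS-PAGE and Western blotted with an anti-ARGSV aggrecanase-neoepitope antibody.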
# [5] = species: Sus scrofa; test: Inhibition of ADAMTS5 in pig articular cartilage assessed as inhibition of IL1alpha-induced aggrecan cleavage at 1 uM after 24 hrs by Western blot analysis; method in brief: as §1
# [6] = species: Sus scrofa; test: Inhibition of ADAMTS5 in pig articular cartilage assessed as inhibition of IL1alpha-induced glycosaminoglycan release after 24 hrs by DMMB method
# Method in brief: (§2)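 Cartilage explants from 3–9-month-old porcine metacarpophalangeal joints were cultured in serum-free DMEM ± IL-1α (10 ng/mL) with inhibitor at 1 or 10 μM or GM6001 at 100 μM for 24 h, three pieces per treatment. GAG released into the medium was measured in duplicate by DMMB against a shark chondroitin sulfate standard. Data were analysed by unpaired one-tail t test with Welch's correction.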
# [7] = species: Sus scrofa; test: Inhibition of ADAMTS5 in pig articular cartilage assessed as inhibition of IL1alpha-induced glycosaminoglycan release at 10 uM after 24 hrs by DMMB method; method in brief: as §2
SMILES,IC50 [1],IC50 [2],Activity [3],inhibition [4],inhibition [5],inhibition [6],inhibition [7]
O=C(CNS(=O)(=O)c1ccc(OCc2ccccc2)cc1)NO,310 nM,3500 nM,,,,,
O=C(CNS(=O)(=O)c1ccc(OCc2ccc(F)cc2Cl)cc1)NO,3700 nM,80 nM,Non-toxic,Active,Active,Dose-dependent effect,Active
